In the EternaBench riboswitch data:

Test system: MS2 coat protein
Experiment: apparent Kd, MS2 coat protein; higher = weaker binding; RNA-MaP array; tryptophan 2.4 mM where present
Procedure, shortened: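 Green signal was scaled to red-channel RNA signal and control-cluster median Fmax, and the apparent Kd was taken as the median of filtered per-cluster binding-curve fits. The binding series used SNAP-549-labelled MS2 coat protein from 0.7 or 1.5 nM, doubling to 3 µM, on designs transcribed by stalled E. coli RNA polymerase on Illumina sequencing-chip clusters. Each series ran without and then with constant ligand in 100 mM Tris-HCl pH 7.5, 80 mM KCl, 4 mM MgCl2, BSA, DTT, yeast tRNA and Tween-20.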

[1] = designed as: ON switch for tryptophan, no ligand
[2] = ligand present: tryptophan, designed as: ON switch for tryptophan
[3] = designed as: OFF switch for tryptophan, no ligand
[4] = ligand present: tryptophan, designed as: OFF switch for tryptophan

Row | Sequence | apparent Kd [1] [nM] | apparent Kd [2] [nM] | apparent Kd [3] [nM] | apparent Kd [4] [nM]
1 | CGAAUAUAGACGGCCGCCACUCUACAAACAUGAGGAUCACCCAUGUUCACAUAGAGGAAACUCAUGAGGACCGGGUCAUAGGCUU | 23.4 | 20 | – | –
2 | UAAUAAGUGCCGGUUCUCAGAUCCUCAUGUCGAGGACCGGUACGGCCGCCACUCGAAACAUGAGGAUCACCCAUGUAAUAAUAAU | – | – | 51.8 | 34.1
3 | AAACAUGAGGAUCACCCAUGUCCUCCUGUCCGAGGACCGGUACGGCCGCCACUCGGUUCUCGGGAGGAUGGUCAAAGACUAUCCA | 290 | 253 | – | –
4 | AACAUACAAUAAUAGGUGGAUAUAAGGCGGCGAGGACCGGUACGGCCGCCACUCGCGUACAUGAGGAUCACCCAUGUCUGAAACU | 23.2 | 28.1 | – | –
5 | GCAUCCUAGUCGGCCGCCACUGGUACGAACACCUUCACCCGUGUGCACAUGAGGAUCACCCAUGUUAGGACCGGGACUAGGAUGC | 8.2 | 7.99 | – | –
6 | GCGUUCUCUGCGGCCGCCACUCAAGGAGCUACAUAGCUCCUAGACAUGAGGAUCACCCAUGUGGCGAGGACCGGGUAGAUCCUUA | 202 | 168 | – | –
7 | AGGUGCUGAUCGGCCGCCACUGAGAGGACGUGAACUUUAGCUGGUUACAUGAGGAUCACCCAUGUCAGGACCGGGAUUAGUUUGC | – | – | 9.26 | 17.4
8 | AGUAUUGGAAACAGUACUAGUGAUCCGGUCCGAGGACCGGUACGGCCGCCACUCGAUUUAAAUAAACAUGAGGAUCACCCAUGUA | – | – | 13.8 | 25.2
9 | UAAACUACACAUGAGGAUCACCCAUGUGGCCGAGGACCGGUACGGCCGCCACUCGUGUGUUAAUAAAAGAACUGCAAGAUUCUUU | 126 | 92.6 | – | –
10 | GGCACAUAGUCGGCCGCCACUAGAAUAAGAAGGGAAAACAUGAGGAUCACCCAUGUAAAAGGGACUAGGACCGGGACUAUGUGCC | – | – | 13.9 | 13
11 | AAAGCCACUUCGGCCGCCACUACAACAUGAGGAUCACCCAUGUACCUCGUGUACGGUCCGAGGAGUAGGACCGGGAAGUGGUGGA | 132 | 52.8 | – | –
12 | AGCUACUCGUUCCUCAUGUACGAGUGGCAACGAGGACCGGUACGGCCGCCACUCGAAUAAACAUGAGGAUCACCCAUGUACAAAU | 54.6 | 120 | – | –
13 | UUUGACGGCGAUCUGGGUUUACCAGAUCGGCGAGGACCGGUACGGCCGCCACUCGUGUUUCUUUGACAUGAGGAUCACCCAUGUA | 39.1 | 18.4 | – | –
14 | ACGGAGAUGUCGGCCGCCACUGAACUCAUGUUCAACAUGAGGAUCACCCAUGUACCUUAGUUUAUCAGGACCGGGACAUAUACGA | – | – | 116 | 48.1
